One data set has as its system TNBC (MDA-MB-231) cells. Description: Extracellular eATP hydrolysis on live TNBC cells. The conditions noted are these: 1, 10, 100 µM, significant at 10 µM, 20 µM eATP. It is filed as cell-based, human.
A further data set has as its target T1, Soluble CD73 (Homo sapiens, UniProt P21589).
T1 sequence (P21589 27-549 limits assumed): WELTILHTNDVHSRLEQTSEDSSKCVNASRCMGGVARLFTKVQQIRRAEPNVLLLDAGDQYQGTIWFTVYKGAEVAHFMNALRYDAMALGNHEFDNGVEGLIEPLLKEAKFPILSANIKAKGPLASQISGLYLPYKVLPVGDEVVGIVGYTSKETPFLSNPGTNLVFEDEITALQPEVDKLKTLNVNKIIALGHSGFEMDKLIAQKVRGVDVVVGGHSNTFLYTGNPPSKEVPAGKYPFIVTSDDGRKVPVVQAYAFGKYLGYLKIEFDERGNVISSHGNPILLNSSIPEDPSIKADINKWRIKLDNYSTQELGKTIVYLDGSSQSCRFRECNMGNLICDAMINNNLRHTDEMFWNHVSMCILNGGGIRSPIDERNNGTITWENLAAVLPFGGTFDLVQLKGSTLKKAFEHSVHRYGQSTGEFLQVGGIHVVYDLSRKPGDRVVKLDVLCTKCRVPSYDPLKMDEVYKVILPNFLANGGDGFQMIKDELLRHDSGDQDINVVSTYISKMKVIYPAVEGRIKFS
The data set is described as follows: CD73 assay with [2,8-3H]AMP. It is filed as biochemical. In a few lines:
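A dilution series of test compound was incubated with soluble human CD73 (0.09 µg/mL) and 5.0 µM [2,8-3H]AMP in 25 mM Tris, 140 mM NaCl, 25 mM NaH2PO4, pH 7.4. Incubation ran 25 min at 37°C with shaking. Cold LaCl3/sodium acetate buffer (pH 4.0) precipitated phosphate and unconverted AMP over 30 min on ice. Samples were filtered through GF/B filters and the filtrate collected.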

For data set [1], the target named is T2, human CD39 (Homo sapiens, UniProt P49961).
T2 sequence (P49961 1-510): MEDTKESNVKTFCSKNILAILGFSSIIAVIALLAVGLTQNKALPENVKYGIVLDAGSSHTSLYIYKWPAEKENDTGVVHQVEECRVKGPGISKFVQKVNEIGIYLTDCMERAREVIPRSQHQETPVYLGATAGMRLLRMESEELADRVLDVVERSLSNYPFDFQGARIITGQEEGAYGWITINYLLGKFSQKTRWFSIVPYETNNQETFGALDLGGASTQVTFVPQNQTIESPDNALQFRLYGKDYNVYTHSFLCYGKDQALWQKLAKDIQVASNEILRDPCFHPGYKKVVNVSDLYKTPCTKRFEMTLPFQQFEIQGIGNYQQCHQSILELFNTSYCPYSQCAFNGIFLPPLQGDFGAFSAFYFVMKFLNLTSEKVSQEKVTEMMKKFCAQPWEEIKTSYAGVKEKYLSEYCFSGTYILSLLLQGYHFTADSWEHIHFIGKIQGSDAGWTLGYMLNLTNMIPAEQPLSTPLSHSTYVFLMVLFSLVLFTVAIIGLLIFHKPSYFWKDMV
It is filed as biochemical. A digest of the protocol:
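CD39 came from human umbilical cord membranes (50.0 ng protein per well). Substrate was 50 µM ATP in 10 mM HEPES, 2 mM CaCl2, 1 mM MgCl2, pH 7.4, with ≤2% DMSO. Enzyme and test compound were preincubated 5 min at 37°C; reaction ran 15 min at 37°C. Malachite green/molybdate was added and A600 read after 20 min at 25°C, minus a heat-denatured enzyme blank. Screening was at 10 µM; curves spanned 0.1–300 µM; n=3.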

The target of a further data set is T3, NPP1 (Homo sapiens, UniProt P22413).
T3 sequence (P22413 98-925 limits assumed): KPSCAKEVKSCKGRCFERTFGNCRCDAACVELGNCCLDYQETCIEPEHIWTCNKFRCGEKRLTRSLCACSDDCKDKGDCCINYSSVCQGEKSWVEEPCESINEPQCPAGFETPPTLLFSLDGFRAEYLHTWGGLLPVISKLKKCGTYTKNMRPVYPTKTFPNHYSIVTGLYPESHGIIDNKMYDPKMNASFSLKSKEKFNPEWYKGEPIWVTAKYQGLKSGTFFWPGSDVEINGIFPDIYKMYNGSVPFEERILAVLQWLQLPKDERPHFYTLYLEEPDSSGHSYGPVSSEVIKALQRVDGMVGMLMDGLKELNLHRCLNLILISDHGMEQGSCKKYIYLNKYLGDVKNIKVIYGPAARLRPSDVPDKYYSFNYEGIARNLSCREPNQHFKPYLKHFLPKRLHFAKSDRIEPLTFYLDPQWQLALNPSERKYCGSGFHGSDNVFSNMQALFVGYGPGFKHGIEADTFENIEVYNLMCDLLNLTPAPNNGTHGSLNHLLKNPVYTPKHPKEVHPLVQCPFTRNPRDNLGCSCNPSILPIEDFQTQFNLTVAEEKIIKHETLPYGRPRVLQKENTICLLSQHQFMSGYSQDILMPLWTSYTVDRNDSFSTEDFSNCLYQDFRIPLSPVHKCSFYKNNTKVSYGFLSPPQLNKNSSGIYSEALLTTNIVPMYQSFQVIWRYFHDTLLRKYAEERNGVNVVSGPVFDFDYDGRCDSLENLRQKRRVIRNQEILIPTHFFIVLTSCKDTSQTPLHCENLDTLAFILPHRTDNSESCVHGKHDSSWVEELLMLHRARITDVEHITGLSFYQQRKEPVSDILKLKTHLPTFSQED
The data set is described as follows: NPP1 assay. It is filed as biochemical. A digest of the protocol: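 Crude soluble NPP1 (800 ng, Sf9-expressed) was incubated with 50 µM test compound, 2% DMSO and 300 µM ATP. Buffer: 10 mM CHES, pH 9.0, 2 mM CaCl2, 1 mM MgCl2; 30 min at 37°C with shaking. The reaction was stopped by 5 min at 90°C, then cooled on ice. Product AMP was quantified by capillary electrophoresis.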

Data set [2] concerns the target T2, human CD39. Description: CE-UV. The format is biochemical. A digest of the protocol: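 Recombinant human CD39 (COS-7 membranes) was incubated with test compound (0.1–300 µM) and 100 µM ATP. Buffer: 10 mM HEPES, 2 mM CaCl2, 1 mM MgCl2, pH 7.4; 30 min at 37°C. Reactions were stopped by heating 10 min at 90°C. ATP, ADP and AMP were separated by capillary electrophoresis with UV detection.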

The conditions of data set [3]: patients, peroral; cited from earlier work.
For data set [4] the following is noted: cited from earlier work.
The mark [5] stands for this setting: read-out: % inhibition at 50 µM.

Like-named read-outs stand apart in the source and are kept apart here.

The text below walks through data of PMC9394215 (Journal for Immunotherapy of Cancer, 2022).

On to `Cc1cc(Nc2ncc(Cl)c(Nc3ccccc3S(=O)(=O)C(C)C)n2)c(OC(C)C)cc1C1CCNCC1` [ceritinib, Ceritinib], for which the “inhibition of hydrolysis of eATP added to live cells” value in the data set with TNBC (MDA-MB-231) cells is “concentration-dependent inhibition”. Further, the IC50 (as a rule, the concentration that gives 50% inhibition) is above 50 µM against Soluble CD73, 11.3 ± 0.8 µM against human CD39 [1], above 50 µM against NPP1 and 13.7 ± 0.6 µM on human CD39 [2]. For the same compound, the inhibition (in general, the share of the control response that was lost under treatment) at 50 µM on Soluble CD73 (setting [5]) is 33%; on NPP1 (setting [5]) it was 8%. Moreover, the inhibition at 10 µM on human CD39 [1] (read-out: inhibition of human CD39) is above 50%. The maximum plasma levels entry in data set [3] is listed as “up to 1.4 µM”. For the same compound, the “pharmacokinetics in mice versus humans” value in data set [4] is reported as “comparable pharmacokinetics”.
